The values below come from ChEMBL document CHEMBL1124747, “Properties of the nucleic acid photoaffinity labeling agent 3-azidoamsacrine” (J Med Chem, 1990).

The nature of data set [1]: Half-life was evaluated in water in the absence of light. Format: ADME.
Data set [2] relates to L5178Y. Description: Relative mutation induction for L5178Y cells was evaluated at dose 0.005 mg/mL in dark condition (expt-II). In kind it is functional, Mus musculus. The method in brief: (§1)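 L5178Y suspension cells (3 × 10^6/mL, 5% CO2, 37 °C, shaking) exposed 20 h without activating enzyme; light arm irradiated 6.5 min (Hg lamp, <340 nm filtered). Cells washed, grown 24 h more and kept at 3 × 10^5/mL. Viability from 200 cells in soft agar; TFT (0.1 mg/mL) resistant colonies from 10^6 cells in triplicate dishes, counted at 10 days.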

For data set [3], the system named is L5178Y. The experiment in a line: Relative mutation induction for L5178Y cells was evaluated at dose 0.005 mg/mL in light condition (expt-II). In kind it is functional, Mus musculus. The method in brief:
as §1

In data set [4] the test system is L5178Y. Description: Relative toxicity against mammalian L5178Y cells at dose 0.005 mg/mL in dark condition (expt-II). Format: functional, Mus musculus. The method in brief: (§2)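 L5178Y mouse cells in suspension, 3 × 10^6 cells/mL, were exposed for 20 h at 37 °C in a shaker at 150 rpm under 5% CO2, without an activating enzyme. Light arms were irradiated for 6.5 min with a medium-pressure Hg lamp filtered to remove light below 340 nm; dark arms were not. Toxicity was taken as the Coulter-counted density of treated cells versus solvent control.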

The test system of data set [5] is L5178Y. The experiment in a line: Relative toxicity against mammalian L5178Y cells at dose 0.005 mg/mL in light condition (expt-II). Format: functional, Mus musculus. The method in brief: as §2
Data set [6] relates to L5178Y. The experiment in a line: Viability of L5178Y cells was evaluated at dose 0.005 mg/mL in dark condition (expt-II). In kind it is functional, Mus musculus. The method in brief:
(§3)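 L5178Y cells were exposed for 20 h at 3 × 10^6 cells/mL. Light arms then received 6.5 min of Hg-lamp irradiation filtered to remove light below 340 nm. Cells were washed twice in Fischer's medium, grown a further 24 h and held at 3 × 10^5 cells/mL. For viability, 200 cells were plated in soft-agar cloning medium in triplicate dishes, and colonies were counted by an automated counter after 10 days.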

In data set [7] the test system is L5178Y. The experiment in a line: Viability of L5178Y cells was evaluated at dose 0.005 mg/mL in light condition (expt-II). In kind it is functional, Mus musculus. The method in brief:
as §3

Data set [8] concerns L5178Y. Description: Induction frequency for L5178Y cells was evaluated at dose 0.005 mg/mL in dark condition (expt-II). In kind it is functional, Mus musculus. The method in brief: as §1
For data set [9], the system named is L5178Y. Description: Induction frequency for L5178Y cells was evaluated at dose 0.005 mg/mL in light condition (expt-II). In kind it is functional, Mus musculus. The method in brief: as §1
Data set [10] deals with L5178Y. Description: Mean value of mutation induction for L5178Y cells was evaluated at dose 0.005 mg/mL in dark condition (expt-II). Format: functional, Mus musculus. The method in brief: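 L5178Y cells in suspension culture, gassed with 5% CO2 in air, shaken at 150 rpm, 37 °C. Cells at 3 × 10^6/mL were dosed for 20 h, unirradiated and without activating enzyme, then washed twice in Fop and grown 24 h more. TFT-resistant mutants came from 10^6 cells plated in three dishes of cloning medium with 0.1 mg/mL TFT, colonies counted at 10 days; frequency expressed ×10^6.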

Data set [11] deals with L5178Y. Description: Mean value of mutation induction for L5178Y cells was evaluated at dose 0.005 mg/mL in light condition (expt-II). In kind it is functional, Mus musculus. The method in brief:
as §1

Data set [12] relates to L5178Y. The experiment in a line: Mutation frequency for L5178Y cells was evaluated at dose 0.005 mg/mL in dark condition (expt-II). Format: functional, Mus musculus. The method in brief: as §1
Data set [13] relates to L5178Y. The experiment in a line: Mutation frequency for L5178Y cells was evaluated at dose 0.005 mg/mL in light condition (expt-II). In kind it is functional, Mus musculus. The method in brief:
as §1

Data set [14] in a line: Ability to block cleavage of G/GNCC site in Restriction endonuclease Sau961 with the test compound/DNA ratio 1(no. of sites=15); - = no activation. The method in brief:
(§4)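 pBR322 plasmid mixed with drug at 0.015, 0.12 or 0.48 mM (drug:DNA 1:8, 1:1 or 4:1), equilibrated on ice 30 min in the dark in 5 mM potassium phosphate pH 5.5, then irradiated 1 h with a medium-pressure Hg lamp (<340 nm filtered); dark set kept as control. Digested overnight with 10× excess enzyme plus DTT; fragments resolved on 1.2% agarose in TBE.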

Data set [15] is described as follows: Ability to block cleavage of G/GNCC site in Restriction endonuclease Sau961 with the test compound/DNA ratio 1:8(no. of sites=15); - = no activation. The method in brief: as §4
A short description of data set [16]: Half-life was evaluated in water in the presence of light. In kind it is ADME.

Take `COc1cc(NS(C)(=O)=O)ccc1Nc1c2ccccc2nc2ccccc12` [AMSACRINE]: the half-life (in general, the time needed for the level to fall by half in the phase considered) is more than 336 h in data set [1] and 24 h in data set [16]. Also, the Relative activity with L5178Y [2] was 67; in the data set with L5178Y [3], 10. For the same compound, the Relative toxicity in the data set with L5178Y [4] and with L5178Y [5] was 62 in each case. In addition, the results for the Viability in the data set on L5178Y [6] and in the data set on L5178Y [7] were 20 and 12.3, respectively. The Induced frequency in the data set with L5178Y [8] was 439; in the data set with L5178Y [9], 733. Moreover, the Mean value is given as 57.7 in the data set with L5178Y [10] and 53 in the data set with L5178Y [11]. Moreover, the Mutation frequency with L5178Y [12] is given as 577 10e6 F; in the data set on L5178Y [13], 862 10e6 F. In addition, the inhibition entry in [14] and in [15] was “no activation” in each case.
